Experimental findings from ChEMBL document CHEMBL4402611, “Phenyl(thio)phosphon(amid)ate Benzenesulfonamides as Potent and Selective Inhibitors of Human Carbonic Anhydrases II and VII Counteract Allodynia in a Mouse Model of Oxaliplatin-Induced Neuropathy” (J Med Chem, 2020) are described below.

SMILES strings stand for the structures. Active and inactive are the calls of the source.

Data set [1] concerns Mus musculus. In words: Antinociceptive activity in CD-1 albino mouse model of oxaliplatin-induced neuropathic pain assessed as decrease in pain-related behaviour measured as licking latency at 50 mg/kg, po treated on day 15 post oxaliplatin treatment and measured after 15 to 45 mins post dose by cold plate test. Format: functional, organism-based. In a few lines:
(§1)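 Male CD-1 mice (22–25 g) given oxaliplatin 2.4 mg kg–1 i.p. in 5% glucose on days 1–2, 5–9 and 12–14 (10 injections). On day 15, compounds were suspended in 1% CMC and given once orally. Cold plate held at 4 °C; latency to first hind-paw licking recorded, 30 s cutoff. Readings taken before dosing and at 15, 30, 45 and 60 min after. 12 mice per group over two sets, observers blinded.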

In the next data set the target is Carbonic anhydrase 12 (Homo sapiens, UniProt O43570). In words: Inhibition of human recombinant carbonic anhydrase 12 preincubated with enzyme for 1 hr prior to testing by phenol red-based stopped-flow CO2 hydration assay.
For data set [2], the target named is Carbonic anhydrase 5B, mitochondrial (Homo sapiens, UniProt Q9Y2D0). In words: Inhibition of human recombinant carbonic anhydrase 5B preincubated with enzyme for 1 hr prior to testing by phenol red-based stopped-flow CO2 hydration assay.
For data set [3], the target named is Carbonic anhydrase 5A, mitochondrial (Homo sapiens, UniProt P35218). In words: Inhibition of human recombinant carbonic anhydrase 5A preincubated with enzyme for 1 hr prior to testing by phenol red-based stopped-flow CO2 hydration assay.
The next data set has as its target Carbonic anhydrase 4 (Homo sapiens, UniProt P22748). In words: Inhibition of human recombinant carbonic anhydrase 4 preincubated with enzyme for 1 hr prior to testing by phenol red-based stopped-flow CO2 hydration assay.
Another data set concerns the target Carbonic anhydrase 7 (Homo sapiens, UniProt P43166). In words: Inhibition of human recombinant carbonic anhydrase 7 preincubated with enzyme for 1 hr prior to testing by phenol red-based stopped-flow CO2 hydration assay.
In a further data set the target is Carbonic anhydrase 2 (Homo sapiens, UniProt P00918). In words: Inhibition of human recombinant carbonic anhydrase 2 preincubated with enzyme for 1 hr prior to testing by phenol red-based stopped-flow CO2 hydration assay.
A further data set addresses Carbonic anhydrase 1 (Homo sapiens, UniProt P00915). In words: Inhibition of human recombinant carbonic anhydrase 1 preincubated with enzyme for 1 hr prior to testing by phenol red-based stopped-flow CO2 hydration assay.
The next data set addresses Carbonic anhydrase 9 (Homo sapiens, UniProt Q16790). In words: Inhibition of human recombinant carbonic anhydrase 9 preincubated with enzyme for 1 hr prior to testing by phenol red-based stopped-flow CO2 hydration assay. Format: single protein.
Data set [4] is described as follows: Stability of compound in human plasma measured up to 120 mins by LC-MS/MS analysis. Particulars: 2 h. Format: ADME, cell-free. In a few lines:
(§2)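 Analyte (1 μM final) incubated at 37 °C in PBS, 10 mM HCl (pH 2) or human plasma. Sampling at 0, 30, 60 and 120 min, each in triplicate. Samples were quenched with acetonitrile containing verapamil internal standard, centrifuged and diluted. Read-out was LC–MS/MS with positive ESI and MRM on a PFP column.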

Data set [5] is described as follows: Stability of compound in PBS buffer measured up to 120 mins by LC-MS/MS analysis. Format: physicochemical. Conditions: 2 h. In a few lines: as §2
Data set [6] concerns Mus musculus. In words: Antinociceptive activity in orally dosed CD-1 albino mouse model of oxaliplatin-induced neuropathic pain assessed as decrease in pain-related behaviour measured as licking latency treated on day 15 post oxaliplatin treatment and measured upto 45 mins post dose by cold plate test. Type of data set: functional, organism-based. An outline of the steps: as §1

The nature of data set [7]: Stability of compound in aqueous HCl solution at pH 2 measured up to 120 mins by LC-MS/MS analysis. Type of data set: physicochemical. Particulars: buffer, pH 2, 2 h. An outline of the steps: as §2
The subject of data set [8] is Mus musculus. In words: Antinociceptive activity in CD-1 albino mouse model of oxaliplatin-induced neuropathic pain assessed as decrease in pain-related behaviour measured as licking latency at 10 to 100 mg/kg, po treated on day 15 post oxaliplatin treatment and measured after 15 to 30 mins post dose by cold plate test. Format: functional, organism-based. In a few lines: as §1

Data set [9] can be described thus: Solubility of compound in water. Format: physicochemical. Particulars: buffer.

Sequence of Carbonic anhydrase 4 (P22748 whole entry): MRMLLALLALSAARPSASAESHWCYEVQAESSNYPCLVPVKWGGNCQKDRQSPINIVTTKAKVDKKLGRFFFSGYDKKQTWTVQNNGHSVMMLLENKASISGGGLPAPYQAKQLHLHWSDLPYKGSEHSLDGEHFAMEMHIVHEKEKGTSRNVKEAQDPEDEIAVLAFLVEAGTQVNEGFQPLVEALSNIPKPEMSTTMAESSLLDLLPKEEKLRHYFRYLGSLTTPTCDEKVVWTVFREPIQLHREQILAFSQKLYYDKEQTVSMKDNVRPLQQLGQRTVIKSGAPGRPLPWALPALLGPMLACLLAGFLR
Sequence of Carbonic anhydrase 1 (P00915 whole entry): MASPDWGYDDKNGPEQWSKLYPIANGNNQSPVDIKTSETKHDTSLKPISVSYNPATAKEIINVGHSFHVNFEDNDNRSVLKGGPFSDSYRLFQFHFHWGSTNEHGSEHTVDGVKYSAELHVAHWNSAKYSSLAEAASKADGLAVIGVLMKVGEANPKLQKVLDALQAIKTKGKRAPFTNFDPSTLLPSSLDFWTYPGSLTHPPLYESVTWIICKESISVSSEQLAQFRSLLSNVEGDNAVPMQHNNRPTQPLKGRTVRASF
Sequence of Carbonic anhydrase 12 (O43570 whole entry): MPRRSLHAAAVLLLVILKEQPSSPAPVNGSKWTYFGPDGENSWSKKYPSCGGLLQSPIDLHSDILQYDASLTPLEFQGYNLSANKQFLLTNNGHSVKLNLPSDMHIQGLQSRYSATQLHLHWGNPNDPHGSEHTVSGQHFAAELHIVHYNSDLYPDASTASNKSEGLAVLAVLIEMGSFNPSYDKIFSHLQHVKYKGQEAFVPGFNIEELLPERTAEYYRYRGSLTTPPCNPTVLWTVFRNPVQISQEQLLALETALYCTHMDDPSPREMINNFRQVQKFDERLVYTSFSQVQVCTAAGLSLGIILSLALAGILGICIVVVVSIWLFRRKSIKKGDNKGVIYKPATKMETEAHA
Sequence of Carbonic anhydrase 7 (P43166 whole entry): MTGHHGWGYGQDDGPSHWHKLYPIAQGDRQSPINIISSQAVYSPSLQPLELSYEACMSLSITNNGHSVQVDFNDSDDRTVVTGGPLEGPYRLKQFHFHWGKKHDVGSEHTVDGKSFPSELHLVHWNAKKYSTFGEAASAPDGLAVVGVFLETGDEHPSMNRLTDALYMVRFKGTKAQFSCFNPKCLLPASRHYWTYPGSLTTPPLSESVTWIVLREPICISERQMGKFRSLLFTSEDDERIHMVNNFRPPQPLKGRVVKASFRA
Sequence of Carbonic anhydrase 5B, mitochondrial (Q9Y2D0 whole entry): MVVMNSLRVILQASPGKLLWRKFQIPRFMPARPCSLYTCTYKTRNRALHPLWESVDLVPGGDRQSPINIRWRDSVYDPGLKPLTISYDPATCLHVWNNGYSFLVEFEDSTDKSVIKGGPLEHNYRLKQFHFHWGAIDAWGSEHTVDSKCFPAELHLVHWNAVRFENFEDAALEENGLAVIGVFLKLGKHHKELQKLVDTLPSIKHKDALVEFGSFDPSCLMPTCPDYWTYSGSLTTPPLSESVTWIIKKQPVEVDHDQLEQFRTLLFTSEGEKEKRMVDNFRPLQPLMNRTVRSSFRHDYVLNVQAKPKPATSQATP
Sequence of Carbonic anhydrase 5A, mitochondrial (P35218 whole entry): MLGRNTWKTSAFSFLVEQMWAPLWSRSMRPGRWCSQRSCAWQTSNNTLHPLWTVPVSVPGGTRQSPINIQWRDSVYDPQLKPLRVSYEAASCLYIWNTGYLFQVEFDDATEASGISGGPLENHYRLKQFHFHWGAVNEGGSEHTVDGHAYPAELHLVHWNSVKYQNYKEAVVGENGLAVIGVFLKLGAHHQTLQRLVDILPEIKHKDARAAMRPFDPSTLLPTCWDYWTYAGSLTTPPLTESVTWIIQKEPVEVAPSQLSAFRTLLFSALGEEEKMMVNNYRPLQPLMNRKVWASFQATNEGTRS

Broadly, the Ki is a dissociation constant, usually derived from enzyme kinetics or from competition with a known ligand. `C#CCO[P@@](=O)(Oc1ccc(S(N)(=O)=O)cc1)c1ccccc1`: the result with Mus musculus [1] was inactive. Besides, the Ki worked out at 49.2 nM on Carbonic anhydrase 12; 66.1 nM in [2]; 66.5 nM in data set [3]; 1980 nM on Carbonic anhydrase 4; 71.3 nM at Carbonic anhydrase 7; 56.4 nM at Carbonic anhydrase 2. For the same compound, the Ki at Carbonic anhydrase 1 was 365 nM.
As for `NS(=O)(=O)c1ccc(OP(=O)(O)c2ccccc2)cc1`, the Ki on Carbonic anhydrase 12 is 30.8 nM; in data set [2], 52.8 nM; in data set [3], 76.3 nM; on Carbonic anhydrase 4, 220 nM; on Carbonic anhydrase 9, 26.1 nM; on Carbonic anhydrase 7, 16.1 nM. The Ki at Carbonic anhydrase 2 was found to be 37.9 nM; at Carbonic anhydrase 1, 197 nM.
In the case of `C#CCO[P@](=O)(Oc1ccc(S(N)(=O)=O)cc1)c1ccccc1`, the result with Mus musculus [1] was Active. Further, the Ki came out at 17.3 nM at Carbonic anhydrase 12; 19.2 nM in data set [2]; 108 nM in [3]; 746 nM on Carbonic anhydrase 4; 1.1 nM on Carbonic anhydrase 7; 0.78 nM at Carbonic anhydrase 2. In addition, the Ki on Carbonic anhydrase 1 was 564 nM.
As to `COCCOP(=O)(Oc1ccc(S(N)(=O)=O)cc1)c1ccccc1` (racemic), the Ki at Carbonic anhydrase 12 was 35.7 nM; in [2] it was 67.2 nM; in [3], 59.3 nM; at Carbonic anhydrase 4, 1640 nM; at Carbonic anhydrase 9, 12.1 nM; at Carbonic anhydrase 7 it was 25 nM. In addition, the Ki on Carbonic anhydrase 2 was found to be 28.5 nM; on Carbonic anhydrase 1 it was 780 nM.
With `NS(=O)(=O)c1ccc(OP(=O)(Oc2ccccc2)c2ccccc2)cc1` (racemic), the Ki at Carbonic anhydrase 12 came to 24.6 nM; in [2], 22.7 nM; in data set [3] it was 470 nM; at Carbonic anhydrase 4, 2620 nM; on Carbonic anhydrase 9, 13.2 nM; at Carbonic anhydrase 7, 31.4 nM. Moreover, the figures for the Ki on Carbonic anhydrase 2 and at Carbonic anhydrase 1 were 15.2 nM and 971 nM, respectively.
Consider `CC(C)OP(=O)(Oc1ccc(S(N)(=O)=O)cc1)c1ccccc1` (racemic), for which the Ki on Carbonic anhydrase 12 stood at 42 nM; in data set [2], 19.8 nM; in [3], 101 nM; at Carbonic anhydrase 4, 1200 nM; on Carbonic anhydrase 9 it was 17.5 nM; on Carbonic anhydrase 7, 6.2 nM. For the same compound, the Ki is 12.8 nM at Carbonic anhydrase 2 and 308 nM at Carbonic anhydrase 1. For the same compound, the Stability entry in data set [4], in data set [5] and in [7] was “Stable” in each case. In addition, the Activity entry in the data set on Mus musculus [6] is “Dose-dependent effect”.
For the compound `CCSP(=O)(Oc1ccc(S(N)(=O)=O)cc1)c1ccccc1` (racemic), the Ki on Carbonic anhydrase 12 stood at 34.1 nM; in data set [2], 96.7 nM; in data set [3], 94.3 nM; on Carbonic anhydrase 4, 1390 nM; at Carbonic anhydrase 9, 27 nM; on Carbonic anhydrase 7, 41.5 nM. The inhibition constant Ki at Carbonic anhydrase 2 turned out to be 30.2 nM; on Carbonic anhydrase 1, 727 nM.
Consider `NS(=O)(=O)c1ccc(OP(=O)(NCc2ccccc2)c2ccccc2)cc1` (racemic), for which the inhibition constant Ki is 19.7 nM on Carbonic anhydrase 12; 68.7 nM in data set [2]; 59.1 nM in data set [3]; 644 nM at Carbonic anhydrase 4; 2.6 nM at Carbonic anhydrase 9; 15.4 nM at Carbonic anhydrase 7. For the same compound, the figures for the Ki on Carbonic anhydrase 2 and on Carbonic anhydrase 1 were 52.9 nM and 1710 nM, respectively.
Consider `NS(=O)(=O)c1ccc(OP(=O)(Nc2ccccc2)c2ccccc2)cc1` (racemic), for which the Ki worked out at 20.9 nM on Carbonic anhydrase 12; 24 nM in [2]; 185 nM in data set [3]; 860 nM at Carbonic anhydrase 4; 19.6 nM at Carbonic anhydrase 9; 5.5 nM on Carbonic anhydrase 7. In addition, the values for the Ki at Carbonic anhydrase 2 and at Carbonic anhydrase 1 were 2.4 nM and 818 nM, respectively. Further, the Stability entry in data set [4], in [5] and in [7] was “Stable” throughout. Further, the result with Mus musculus [8] was Active.
For `CCCNP(=O)(Oc1ccc(S(N)(=O)=O)cc1)c1ccccc1` (racemic), the Ki on Carbonic anhydrase 12 is 17.3 nM; in data set [2] it was 33.7 nM; in data set [3], 85.2 nM; at Carbonic anhydrase 4, 1520 nM; at Carbonic anhydrase 9, 3.2 nM; on Carbonic anhydrase 7 it was 20.8 nM. Besides, the inhibitory constant (Ki) at Carbonic anhydrase 2 came out at 26.2 nM; on Carbonic anhydrase 1, 759 nM.
With `NS(=O)(=O)c1ccc(OP(=O)(SCc2ccccc2)c2ccccc2)cc1` (racemic), the Ki at Carbonic anhydrase 12 was determined as 21.3 nM; in data set [2] it was 58.4 nM; in [3] it was 151 nM; on Carbonic anhydrase 4, 4460 nM; at Carbonic anhydrase 9 it was 25 nM; on Carbonic anhydrase 7, 75.5 nM. Also, the Ki was found to be 64.8 nM on Carbonic anhydrase 2 and 3260 nM at Carbonic anhydrase 1.
As to `CCN(CC)P(=O)(Oc1ccc(S(N)(=O)=O)cc1)c1ccccc1` (racemic), the Ki stood at 46.8 nM at Carbonic anhydrase 12; 49.1 nM in data set [2]; 107 nM in data set [3]; 371 nM on Carbonic anhydrase 4; 19.5 nM at Carbonic anhydrase 9; 13.5 nM on Carbonic anhydrase 7. Besides, the inhibition constant Ki came out at 17.5 nM on Carbonic anhydrase 2 and 521 nM on Carbonic anhydrase 1.
For `CCOP(=O)(Oc1ccc(S(N)(=O)=O)cc1)c1ccccc1` (racemic), the Ki at Carbonic anhydrase 12 worked out at 22.4 nM; in data set [2], 40.1 nM; in data set [3], 143 nM; at Carbonic anhydrase 4, 425 nM; on Carbonic anhydrase 9, 18.7 nM; on Carbonic anhydrase 7, 38.2 nM. In addition, the results for the Ki on Carbonic anhydrase 2 and at Carbonic anhydrase 1 were 36.6 nM and 398 nM, respectively.
Turning to `COP(=O)(Oc1ccc(S(N)(=O)=O)cc1)c1ccccc1` (racemic), the Ki at Carbonic anhydrase 12 is 47.2 nM; in data set [2] it was 24.3 nM; in data set [3], 51.7 nM; at Carbonic anhydrase 4, 259 nM; on Carbonic anhydrase 9, 16.2 nM; on Carbonic anhydrase 7, 36 nM. The Ki was found to be 11.4 nM at Carbonic anhydrase 2 and 495 nM on Carbonic anhydrase 1.
`NS(=O)(=O)c1ccc(OP(=O)(Sc2ccccc2)c2ccccc2)cc1` (racemic): the inhibition constant (Ki) on Carbonic anhydrase 12 was 39.2 nM; in [2], 28.7 nM; in data set [3], 382 nM; at Carbonic anhydrase 4, 2630 nM; at Carbonic anhydrase 9, 6.6 nM; at Carbonic anhydrase 7, 15.7 nM. Besides, the Ki is 34.9 nM at Carbonic anhydrase 2 and 1630 nM at Carbonic anhydrase 1.
As to `CCCCCCCCCCCCSP(=O)(Oc1ccc(S(N)(=O)=O)cc1)c1ccccc1` (racemic), the Ki on Carbonic anhydrase 12 turned out to be 47.8 nM; in data set [2], 225 nM; in data set [3], 642 nM; at Carbonic anhydrase 4, 4160 nM; at Carbonic anhydrase 9, 51.2 nM; at Carbonic anhydrase 7 it was 101 nM. Also, the results for the Ki on Carbonic anhydrase 2 and at Carbonic anhydrase 1 were 234 nM and 8350 nM, respectively.
As for `NP(=O)(Oc1ccc(S(N)(=O)=O)cc1)c1ccccc1` (racemic), the Ki at Carbonic anhydrase 12 was found to be 15.4 nM; in [2], 12.6 nM; in data set [3], 41.3 nM; on Carbonic anhydrase 4, 292 nM; on Carbonic anhydrase 9, 20.9 nM; at Carbonic anhydrase 7 it was 18.9 nM. Also, the Ki at Carbonic anhydrase 2 is 17.9 nM; at Carbonic anhydrase 1, 195 nM.
Turning to `CN1CCN(P(=O)(Oc2ccc(S(N)(=O)=O)cc2)c2ccccc2)CC1` (racemic), the Ki on Carbonic anhydrase 12 came to 25.3 nM; in data set [2], 47.3 nM; in data set [3], 164 nM; on Carbonic anhydrase 4 it was 76.9 nM; at Carbonic anhydrase 9, 61.9 nM; on Carbonic anhydrase 7, 17 nM. Further, the Ki turned out to be 9.1 nM on Carbonic anhydrase 2 and 391 nM at Carbonic anhydrase 1. The Stability result in [4], in [5] and in [7] was “Stable” throughout. The outcome with Mus musculus [8] was Active. Moreover, in [9], the solubility result is listed as “Soluble”.
In the case of `NS(=O)(=O)c1ccc(OP(=O)(c2ccccc2)N2CCOCC2)cc1` (racemic), the Ki on Carbonic anhydrase 12 came to 27.6 nM; in [2], 27.4 nM; in data set [3], 43.9 nM; on Carbonic anhydrase 4, 120 nM; on Carbonic anhydrase 9 it was 11.1 nM; on Carbonic anhydrase 7, 30.5 nM. Also, the Ki turned out to be 7.9 nM at Carbonic anhydrase 2 and 318 nM on Carbonic anhydrase 1.
